Results on nine molecules are retold here after ChEMBL document CHEMBL4251558, “Synthesis and preliminary antiproliferative activity of new pteridin-7(8H)-one derivatives” (Eur J Med Chem, 2018).

Active and inactive are the calls of the source. The calls are words filed in the database; no cut-off is given here.

One assay concerns NCI-H1650. Nature of the assay: Antiproliferative activity against human NCI-H1650 cells assessed as decrease in cell viability after 48 hrs by MTT assay. Format: functional, cell-based. Particulars: NCI-H1650, 48 h. The method in brief: (§1)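 Cells in exponential growth seeded at 3000 per well and allowed 24 h. Medium then replaced with fresh medium holding a range of compound concentrations, followed by 48 h incubation. Viability read by MTT at 570 nm. IC50 is the concentration giving 50% inhibition of proliferation, reported as mean ± SD of three independent experiments.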
A general note: Tetrazolium dyes change colour on reduction, which living cells bring about.

For another assay, the system named is MGC-803. Nature of the assay: Antiproliferative activity against human MGC803 cells assessed as decrease in cell viability after 48 hrs by MTT assay. It is filed as functional, cell-based. Conditions: MGC-803, 48 h. The procedure, abridged: as §1
In another assay the test system is ECa-109 cell line. Briefly: Antiproliferative activity against human EC109 cells assessed as decrease in cell viability after 48 hrs by MTT assay. It is filed as functional, cell-based. Particulars: ECa-109, 48 h. The procedure, abridged:
as §1

In assay [1] the test system is MKN-45. Nature of the assay: Antiproliferative activity against human MKN45 cells assessed as decrease in cell viability after 48 hrs by MTT assay. It is filed as functional, cell-based. Conditions: MKN-45, 48 h. The method in brief:
as §1

Assay [2] concerns MKN-45. Nature of the assay: Induction of apoptosis in human MKN45 cells assessed as necrotic cells at 8 uM after 24 hrs by Annexin V-FITC/propidium iodide staining-based flow-cytometric method (reference value: 3.86%). It is filed as functional.
Assay [3] concerns MKN-45. Nature of the assay: Induction of apoptosis in human MKN45 cells assessed as cell rounding at 4 to 8 uM after 24 hrs by Hoechst 33258 staining-based fluorescence microscopic method. It is filed as functional.
Assay [4] deals with MKN-45. Nature of the assay: Induction of apoptosis in human MKN45 cells assessed as late apoptotic cells at 2 uM after 24 hrs by Annexin V-FITC/propidium iodide staining-based flow-cytometric method (reference value: 3.99%). It is filed as functional.
The subject of assay [5] is MKN-45. Briefly: Cell cycle arrest in human MKN45 cells assessed as accumulation at G1 phase at 2 uM after 24 hrs by propidium iodide staining-based flow cytometric method (reference value: 58.2%). It is filed as functional. The procedure, abridged: (§2)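 MKN-45 cells exposed to compound at 0, 2, 4 or 8 µM for 24 h. Cells then fixed and stained with PI, and DNA content analysed by flow cytometry to give phase distribution. Run three times; a representative experiment is shown.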
Background: Flow cytometry measures light scatter and fluorescence of single cells or particles in a stream.

The subject of assay [6] is MKN-45. Briefly: Cell cycle arrest in human MKN45 cells assessed as accumulation at G1 phase at 4 uM after 24 hrs by propidium iodide staining-based flow cytometric method (reference value: 58.2%). Format: functional. The method in brief: as §2
The test system of assay [7] is MKN-45. Nature of the assay: Induction of apoptosis in human MKN45 cells assessed as formation of apoptotic bodies at 4 to 8 uM after 24 hrs by Hoechst 33258 staining-based fluorescence microscopic method. Format: functional, cell-based.
Assay [8] deals with MKN-45. Briefly: Induction of apoptosis in human MKN45 cells assessed as late apoptotic cells at 8 uM after 24 hrs by Annexin V-FITC/propidium iodide staining-based flow-cytometric method (reference value: 3.99%). It is filed as functional.
The subject of assay [9] is MKN-45. Briefly: Cell cycle arrest in human MKN45 cells assessed as accumulation at G1 phase at 8 uM after 24 hrs by propidium iodide staining-based flow cytometric method (reference value: 58.2%). It is filed as functional. The procedure, abridged:
as §2

Assay [10] deals with MKN-45. Nature of the assay: Induction of apoptosis in human MKN45 cells assessed as downregulation of Bcl-2 expression at 4 to 16 uM after 24 hrs by Western blot method. It is filed as functional, cell-based. The procedure, abridged:
(§3)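 MKN-45 cells treated with a range of concentrations for 24 h. Cells lysed in RIPA buffer with protease inhibitors, and protein measured by BCA assay. Lysates run on SDS-PAGE and transferred to nitrocellulose. Membranes blocked in 5% skim milk for 2 h at RT, incubated with primary antibodies overnight at 4 °C, then secondary antibody (1:5000) for 2 h at RT. Detection by ECL on film.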
(In general: Immunoblotting shows a protein as a band on a membrane.)

Assay [11] deals with MKN-45. Nature of the assay: Induction of apoptosis in human MKN45 cells assessed as early apoptotic cells at 2 uM after 24 hrs by Annexin V-FITC/propidium iodide staining-based flow-cytometric method (reference value: 1.31%). It is filed as functional.
In assay [12] the test system is MKN-45. Briefly: Induction of apoptosis in human MKN45 cells assessed as late apoptotic cells at 4 uM after 24 hrs by Annexin V-FITC/propidium iodide staining-based flow-cytometric method (reference value: 3.99%). Format: functional.
Assay [13] deals with MKN-45. Nature of the assay: Cell cycle arrest in human MKN45 cells assessed as accumulation at S phase at 2 uM after 24 hrs by propidium iodide staining-based flow cytometric method (reference value: 24.9%). It is filed as functional. The method in brief: as §2
Assay [14] relates to MKN-45. Nature of the assay: Induction of apoptosis in human MKN45 cells assessed as cleavage of caspases-3 after 24 hrs by Western blot method. Format: functional, cell-based. The procedure, abridged:
as §3

The test system of assay [15] is MKN-45. Nature of the assay: Cell cycle arrest in human MKN45 cells assessed as accumulation at G2/M phase at 2 uM after 24 hrs by propidium iodide staining-based flow cytometric method (reference value: 1.62%). Format: functional. The method in brief:
as §2

The subject of assay [16] is MKN-45. Briefly: Induction of apoptosis in human MKN45 cells assessed as viable cells at 8 uM after 24 hrs by Annexin V-FITC/propidium iodide staining-based flow-cytometric method (reference value: 90.8%). Format: functional. Particulars: MKN-45, 24 h, read-out: Activity.
Assay [17] has as its system MKN-45. Nature of the assay: Induction of apoptosis in human MKN45 cells assessed as early apoptotic cells at 4 uM after 24 hrs by Annexin V-FITC/propidium iodide staining-based flow-cytometric method (reference value: 1.31%). Format: functional.
For assay [18], the system named is MKN-45. Nature of the assay: Cell cycle arrest in human MKN45 cells assessed as accumulation at S phase at 4 uM after 24 hrs by propidium iodide staining-based flow cytometric method (reference value: 24.9%). It is filed as functional. The method in brief: as §2
Assay [19] relates to MKN-45. Nature of the assay: Induction of apoptosis in human MKN45 cells assessed as necrotic cells at 4 uM after 24 hrs by Annexin V-FITC/propidium iodide staining-based flow-cytometric method (reference value: 3.86%). It is filed as functional.
The test system of assay [20] is MKN-45. Briefly: Induction of apoptosis in human MKN45 cells assessed as upregulation of Bax expression after 24 hrs by Western blot method. Format: functional, cell-based. The method in brief: as §3
In assay [21] the test system is MKN-45. Nature of the assay: Cell cycle arrest in human MKN45 cells assessed as accumulation at G2/M phase after 24 hrs by propidium iodide staining-based flow cytometric method. It is filed as functional. The procedure, abridged: as §2
In assay [22] the test system is MKN-45. Nature of the assay: Induction of apoptosis in human MKN45 cells assessed as viable cells at 2 uM after 24 hrs by Annexin V-FITC/propidium iodide staining-based flow-cytometric method (reference value: 90.8%). It is filed as functional. Particulars: MKN-45, 24 h, read-out: Activity.
Assay [23] deals with MKN-45. Nature of the assay: Induction of apoptosis in human MKN45 cells assessed as necrotic cells at 2 uM after 24 hrs by Annexin V-FITC/propidium iodide staining-based flow-cytometric method (reference value: 3.86%). Format: functional.
The test system of assay [24] is MKN-45. Briefly: Cell cycle arrest in human MKN45 cells assessed as accumulation at G2/M phase at 8 uM after 24 hrs by propidium iodide staining-based flow cytometric method (reference value: 1.62%). It is filed as functional. The method in brief: as §2
Assay [25] deals with MKN-45. Nature of the assay: Cell cycle arrest in human MKN45 cells assessed as accumulation at G2/M phase at 4 uM after 24 hrs by propidium iodide staining-based flow cytometric method (reference value: 1.62%). It is filed as functional. The method in brief: as §2
In assay [26] the test system is MKN-45. Briefly: Cell cycle arrest in human MKN45 cells assessed as accumulation at S phase at 8 uM after 24 hrs by propidium iodide staining-based flow cytometric method (reference value: 24.9%). Format: functional. The method in brief:
as §2

In assay [27] the test system is MKN-45. Nature of the assay: Induction of apoptosis in human MKN45 cells assessed as viable cells at 4 uM after 24 hrs by Annexin V-FITC/propidium iodide staining-based flow-cytometric method (reference value: 90.8%). Format: functional. Particulars: MKN-45, 24 h, read-out: Activity.
The subject of assay [28] is MKN-45. Briefly: Induction of apoptosis in human MKN45 cells after 24 hrs by Annexin V-FITC/propidium iodide staining-based flow-cytometric method. Format: functional, cell-based.
Assay [29] relates to MKN-45. Nature of the assay: Induction of apoptosis in human MKN45 cells assessed as chromatin shrinkage at 4 to 8 uM after 24 hrs by Hoechst 33258 staining-based fluorescence microscopic method. Format: functional, cell-based.
In assay [30] the test system is MKN-45. Nature of the assay: Induction of apoptosis in human MKN45 cells assessed as early apoptotic cells at 8 uM after 24 hrs by Annexin V-FITC/propidium iodide staining-based flow-cytometric method (reference value: 1.31%). Format: functional.
In assay [31] the test system is MKN-45. Nature of the assay: Induction of apoptosis in human MKN45 cells assessed as cleavage of caspases-9 after 24 hrs by Western blot method. It is filed as functional, cell-based. The procedure, abridged: as §3

As to `CCCSc1nc(N2CCOCC2)c2ncc(=O)n(Cc3ccccc3)c2n1`, the IC50 (as a rule, the midpoint of a concentration-inhibition curve) with NCI-H1650 is more than 64 µM; with MGC-803 it was 49.6 µM; in the assay with ECa-109 cell line, more than 64 µM; with MKN-45 [1] it was more than 64 µM.
For `CCCNc1nc(SCCC)nc2c1ncc(=O)n2Cc1ccccc1`, the IC50 in the assay on NCI-H1650 was more than 64 µM; in the assay on MGC-803 it was more than 64 µM; in the assay on ECa-109 cell line, more than 64 µM; in the assay with MKN-45 [1], 39.2 µM.
For `CCCSc1nc(N2CCN(C)CC2)c2ncc(=O)n(Cc3ccco3)c2n1`, the IC50 in the assay on NCI-H1650 is 54.9 µM; with MGC-803, more than 64 µM; in the assay on ECa-109 cell line, 24 µM; with MKN-45 [1], 11.6 µM.
Take `CCCSc1nc(NCc2ccccc2)c2ncc(=O)n(Cc3ccccc3)c2n1`: the IC50 in the assay on NCI-H1650 was more than 64 µM; in the assay on MGC-803 it was 46.6 µM; with ECa-109 cell line, more than 64 µM; in the assay on MKN-45 [1] it was more than 64 µM.
As to `CCCSc1nc(N2CCN(Cc3ccccc3)CC2)c2ncc(=O)n(Cc3ccccc3)c2n1`, the IC50 is more than 64 µM with NCI-H1650, 18.7 µM with MGC-803, more than 64 µM with ECa-109 cell line and 15.4 µM in the assay with MKN-45 [1].
Regarding `CCCSc1nc(NC2CC2)c2ncc(=O)n(Cc3ccccc3)c2n1`, the IC50 in the assay on NCI-H1650 is more than 64 µM; in the assay with MGC-803, 43.7 µM; with ECa-109 cell line, 29.7 µM; in the assay on MKN-45 [1], 23.3 µM.
Taken in the same sequence, the figures for `CN1CCN(c2ncnc3c2ncc(=O)n3Cc2ccccc2)CC1` were more than 64 µM, more than 64 µM, 41.7 µM and more than 64 µM.
As for `CCCSc1nc(N2CCN(C)CC2)c2ncc(=O)n(Cc3ccccc3)c2n1`, the Activity with MKN-45 [2] is on record as 2.34%; with MKN-45 [4], 11.3%; with MKN-45 [5], 42.2%; with MKN-45 [6] it was 16.2%; with MKN-45 [8], 23.1%; in the assay on MKN-45 [9], 6.91%. The Activity in the assay on MKN-45 [11] was 15.7%; with MKN-45 [12], 16%; in the assay with MKN-45 [13], 20.2%; in the assay with MKN-45 [14] it was “Dose-dependent effect”; in the assay on MKN-45 [15], 16.6%; in the assay with MKN-45 [17], 9.91%. Further, the Activity with MKN-45 [18] is 24%; in the assay on MKN-45 [19], 1.02%; with MKN-45 [20], “Dose-dependent effect”; in the assay with MKN-45 [21], “Dose-dependent effect”; in the assay on MKN-45 [23], 1.62%; in the assay on MKN-45 [24], 40.8%. For the same molecule, the Activity with MKN-45 [25] is 29.2%; in the assay on MKN-45 [26] it was 25.7%; in the assay with MKN-45 [28] it was “Dose-dependent effect”; in the assay with MKN-45 [30], 7.77%; with MKN-45 [31], “Dose-dependent effect”. Besides, the result in the assay on MKN-45 [3], in the assay with MKN-45 [7], with MKN-45 [10] and in the assay with MKN-45 [29] was Active. Moreover, the IC50 in the assay with NCI-H1650 was determined as 9.92 µM; in the assay with MGC-803, 7.01 µM; with ECa-109 cell line, 9.85 µM; in the assay with MKN-45 [1] it was 4.32 µM. Besides, the viability at 8 µM in the assay with MKN-45 [16] turned out to be 66.8%. The viability at 2 µM with MKN-45 [22] was 71.4%. Also, the viability at 4 µM in the assay on MKN-45 [27] was 73%.
Consider `CCCSc1nc(Nc2ccccc2OC)c2ncc(=O)n(Cc3ccccc3)c2n1`, for which the IC50 in the assay on NCI-H1650 was 51.8 µM; in the assay with MGC-803, 19.4 µM; in the assay on ECa-109 cell line, more than 64 µM; in the assay with MKN-45 [1], 14.7 µM.
